Measurements collected from several papers.
Lines come from different studies, so protocols differ. ≈ marks a conversion by molar mass, not a printed value.

CCCCCCC/C=C/C(=O)N1C(=O)/C(=C(\O)c2ccc(F)cc2)C(=O)C1CC(C)C (centres unmarked)  MIC (Proteus mirabilis; microbial growth; ATCC25933): > 200 µg/mL
CCCCOC(=O)N[C@H](C(=O)N1CCC[C@H]1C(=O)Nc1ccc(C#CC#Cc2ccc(NC(=O)[C@@H]3CCCN3C(=O)[C@@H](NC(=O)OCCCC)C(C)C)cc2)cc1)C(C)C  EC50 (Hepatitis C virus; viral replication, inhibitor, luciferase; Huh-5-2, GETYPE1B; 72 h, replicon): 919 nM
CC1(C)OC[C@@]2(C)[C@H]3CC[C@@H]4CN(Cc5ccccc5C5CC5)[C@@H](C5=CCOC5=O)C[C@H]4[C@]3(C)CC[C@H]2O1  inhibition (unidentified human coronavirus; cytopathic effect; MRC5; 25 µM, 72 h): 93.2%
CCOC(=O)c1cc(C#N)c(=O)n(NS(=O)(=O)c2ccccc2)c1N  IC50 (Enterovirus B; plaque formation; BGM, B4): 88 µg/mL
CCCCCCC/C=C/C(=O)N1C(=O)/C(=C(\O)c2ccncc2)C(=O)C1CC(C)C (centres unmarked)  MIC (Proteus mirabilis; microbial growth; ATCC25933): > 200 µg/mL
Cc1ccc(-c2nn(-c3ccccc3)cc2C=c2sc(=CC#N)[nH]c2=O)cc1  inhibition zone (Acinetobacter baumannii; microbial growth, well diffusion; 100000 µg/mL): 14 mm
Nc1nc(NS(=O)(=O)c2ccccc2)nc(-c2ccc(F)cc2)c1-c1nc2ccccc2s1  IC50 (Enterovirus B; plaque formation; BGM, B4): 93 µg/mL
O=[N+]([O-])c1ccc(O)c2ncccc12  IC50 (Acinetobacter baumannii; microbial growth; 19606): 560 nM
CCCCCCC/C=C/C(=O)N1C(=O)/C(=C(\O)c2ccc(O)cc2)C(=O)C1CC(C)C (centres unmarked)  MIC (Proteus mirabilis; microbial growth; ATCC25933): > 200 µg/mL
CC(=O)OC[C@@]1(C)[C@H]2CC[C@@H]3CN(Cc4cccc5ccccc45)[C@@H](C4=CCOC4=O)C[C@H]3[C@]2(C)CC[C@H]1OC(C)=O  inhibition (unidentified human coronavirus; cytopathic effect; MRC5; 25 µM, 72 h): 106%
C[C@@]1(O)[C@H](O)[C@@H](CO)O[C@H]1n1ccc(N)nc1=O  EC90 (Hepatitis C virus; viral replication, inhibitor; Huh-7; replicon): 5.8 µM
CCOC(=O)N[C@H](C(=O)N1CCC[C@H]1C(=O)Nc1cccc(C#CC#Cc2cccc(NC(=O)[C@@H]3CCCN3C(=O)[C@@H](NC(=O)OCC)C(C)C)c2)c1)C(C)C  EC50 (Hepatitis C virus; viral replication, inhibitor, luciferase; Huh-5-2, GETYPE1B; 72 h, replicon): 451 nM
COc1nc(OC)c2ncn([C@@H]3O[C@H](CO)[C@@H](F)[C@@H]3F)c2n1  EC50 (Hepatitis C virus; viral replication, inhibitor; Huh-7; replicon): > 10000 nM
CC(C)[C@H](NC(=O)OCc1ccccc1)C(=O)N1CCC[C@H]1C(=O)Nc1cccc(C#CC#Cc2cccc(NC(=O)[C@@H]3CCCN3C(=O)[C@@H](NC(=O)OCc3ccccc3)C(C)C)c2)c1  EC50 (Hepatitis C virus; viral replication, inhibitor, luciferase; Huh-5-2, GETYPE1B; 72 h, replicon): > 10000 nM
Cc1c(NN=C2SC(CC#N)=NC2=O)c(=O)n(-c2ccccc2)n1C  inhibition zone (Acinetobacter baumannii; microbial growth, well diffusion; 100000 µg/mL): 15 mm
CCOC(=O)N[C@H](CC(C)C)C(=O)N1CCC[C@@H]1C(=O)Nc1ccc(C#CC#Cc2ccc(NC(=O)[C@H]3CCCN3C(=O)[C@@H](CC(C)C)NC(=O)OCC)cc2)cc1  EC50 (Hepatitis C virus; viral replication, inhibitor, luciferase; Huh-5-2, GETYPE1B; 72 h, replicon): > 10000 nM
N#CC(=Cc1ccc([N+](=O)[O-])cc1)C1=NC(=O)C(=Cc2cn(-c3ccccc3)nc2-c2ccccc2)S1  inhibition zone (Acinetobacter baumannii; microbial growth, well diffusion; 100000 µg/mL): 19 mm
OC[C@H]1O[C@@H](n2cnc3c(NCc4ccccc4)nc(Cl)nc32)[C@@H](F)[C@@H]1F  EC50 (Hepatitis C virus; viral replication, inhibitor; Huh-7; replicon): 2900 nM
COC(=O)N[C@H](CC(C)C)C(=O)N1CCC[C@H]1C(=O)Nc1cccc(C#CC#Cc2cccc(NC(=O)[C@@H]3CCCN3C(=O)[C@@H](CC(C)C)NC(=O)OC)c2)c1  EC50 (Hepatitis C virus; viral replication, inhibitor, luciferase; Huh-5-2, GETYPE1B; 72 h, replicon): 0.0686 nM
Nc1nc(NS(=O)(=O)c2ccccc2)nc(-c2ccc(Cl)cc2)c1-c1nc2ccccc2s1  IC50 (Enterovirus B; plaque formation; BGM, B4): 91 µg/mL
COC(=O)N[C@H](C(=O)N1CCC[C@H]1C(=O)Nc1cccc(C#CC#Cc2cccc(NC(=O)[C@@H]3CCCN3C(=O)[C@@H](NC(=O)OC)C(C)C)c2)c1)C(C)C  EC50 (Hepatitis C virus; viral replication, inhibitor, luciferase; GETYPE3A; replicon): 9500 nM
N#Cc1cc(-c2nc3ccccc3s2)c(=O)n(NS(=O)(=O)c2ccccc2)c1N  IC50 (Enterovirus B; plaque formation; BGM, B4): 84 µg/mL
CC(C)Oc1c(NC(=O)c2ccc(NC(=O)[C@H](CC(N)=O)NC(=O)c3ccc(NC(=O)c4ccc(C#N)cn4)cc3)cc2)ccc(C(=O)Nc2ccc(C(=O)O)cc2)c1O  MIC (Proteus mirabilis; microbial growth; DSM4479): 4 µg/mL (≈ 4.92 µM)
CCOC(=O)N[C@@H](CC(C)C)C(=O)N1CCC[C@H]1C(=O)Nc1cccc(C#CC#Cc2cccc(NC(=O)[C@@H]3CCCN3C(=O)[C@H](CC(C)C)NC(=O)OCC)c2)c1  EC50 (Hepatitis C virus; viral replication, inhibitor, luciferase; GETYPE4A; replicon): 40.9 nM
C[C@]1(CO)[C@H]2CC[C@@H]3CN(Cc4ccc(F)c(Cl)c4)[C@@H](C4=CCOC4=O)C[C@H]3[C@]2(C)CC[C@H]1O  inhibition (unidentified human coronavirus; cytopathic effect; MRC5; 25 µM, 72 h): 20%
Cc1c(NN=C2SC(C(C#N)=Cc3ccc(Cl)cc3)=NC2=O)c(=O)n(-c2ccccc2)n1C  inhibition zone (Acinetobacter baumannii; microbial growth, well diffusion; 100000 µg/mL): 13 mm
C[C@]1(CO)[C@H]2CC[C@@H]3CN(Cc4ccco4)[C@@H](C4=CCOC4=O)C[C@H]3[C@]2(C)CC[C@H]1O  inhibition (unidentified human coronavirus; cytopathic effect; MRC5; 25 µM, 72 h): -7.7%
COC(=O)N[C@H](C(=O)N1CCC[C@H]1c1ncc(-c2ccc(-c3ccc(-c4cnc([C@@H]5CCCN5C(=O)[C@@H](NC(=O)OC)C(C)C)[nH]4)cc3)cc2)[nH]1)C(C)C  EC50 (Hepatitis C virus; viral replication, inhibitor; GETYPE1A; replicon): 0.05 nM
C/C(O)=C1\C(=O)C(CC(C)C)N(C(=O)C=Cc2ccccc2)C1=O (centres unmarked)  MIC (Proteus mirabilis; microbial growth; ATCC25933): > 200 µg/mL
CC1(C)OC[C@@]2(C)[C@H]3CC[C@@H]4CN(Cc5ccc(C(C)(C)C)cc5)[C@@H](C5=CCOC5=O)C[C@H]4[C@]3(C)CC[C@H]2O1  inhibition (unidentified human coronavirus; cytopathic effect; MRC5; 25 µM, 72 h): 103%
CCCCCCC/C=C/C(=O)N1C(=O)/C(=C(\O)c2ccc(OCOCCOC)cc2)C(=O)C1CC(C)C (centres unmarked)  MIC (Proteus mirabilis; microbial growth; ATCC25933): > 200 µg/mL
O=C(OC[C@H]1O[C@H](n2cnc3c(Cl)nc(Cl)nc32)[C@@H](F)[C@@H]1F)c1ccccc1  EC50 (Hepatitis C virus; viral replication, inhibitor; Huh-7; replicon): < 10000 nM
Cc1ccc(C(=O)CNc2nc(NS(=O)(=O)c3ccccc3)ncc2-c2nc3ccccc3s2)cc1  IC50 (Enterovirus B; plaque formation; BGM, B4): 90 µg/mL
[N-]=[N+]=Nc1nc(N=[N+]=[N-])c2ncn([C@@H]3O[C@H](COC(=O)c4ccccc4)[C@@H](F)[C@@H]3F)c2n1  EC50 (Hepatitis C virus; viral replication, inhibitor; Huh-7; replicon): > 10000 nM
CC(=O)OC[C@@]1(C)[C@H]2CC[C@@H]3CN(Cc4cccs4)[C@@H](C4=CCOC4=O)C[C@H]3[C@]2(C)CC[C@H]1OC(C)=O  inhibition (unidentified human coronavirus; cytopathic effect; MRC5; 25 µM, 72 h): 31.2%
CCOC(=O)N[C@@H](C(=O)N1CCC[C@@H]1C(=O)Nc1ccc(C#CC#Cc2ccc(NC(=O)[C@H]3CCCN3C(=O)[C@H](NC(=O)OCC)C(C)C)cc2)cc1)C(C)C  EC50 (Hepatitis C virus; viral replication, inhibitor, luciferase; Huh-5-2, GETYPE1B; 72 h, replicon): > 10000 nM
N#CC(=Cc1cn(-c2ccccc2)nc1-c1ccccc1)C1=NC(=O)CS1  inhibition zone (Acinetobacter baumannii; microbial growth, well diffusion; 100000 µg/mL): 26 mm
CC(=O)OC[C@@]1(C)[C@H]2CC[C@@H]3CN(Cc4ccc([N+](=O)[O-])cc4)[C@@H](C4=CCOC4=O)C[C@H]3[C@]2(C)CC[C@H]1OC(C)=O  inhibition (unidentified human coronavirus; cytopathic effect; MRC5; 25 µM, 72 h): 44.6%
COc1nc(Cl)nc2c1ncn2[C@@H]1O[C@H](CO)[C@@H](F)[C@@H]1F  EC90 (Hepatitis C virus; viral replication, inhibitor; Huh-7; replicon): > 10 µM
Cc1ccc(-c2nn(-c3ccccc3)cc2C=C(C#N)C2=NC(=O)CS2)cc1  inhibition zone (Acinetobacter baumannii; microbial growth, well diffusion; 100000 µg/mL): 20 mm
CC1(C)OC[C@@]2(C)[C@H]3CC[C@@H]4CN(Cc5ccc(F)c(Cl)c5)[C@@H](C5=CCOC5=O)C[C@H]4[C@]3(C)CC[C@H]2O1  inhibition (unidentified human coronavirus; cytopathic effect; MRC5; 25 µM, 72 h): 51.6%
Nc1nc(N)c2ncn([C@H]3O[C@H](CO)[C@@H](F)[C@@H]3F)c2n1  EC90 (Hepatitis C virus; viral replication, inhibitor; Huh-7; replicon): > 10 µM
CCn1cc(C(=O)O)c(=O)c2cc(F)c(N3CCNCC3)cc21  MBC (Acinetobacter baumannii; microbial killing, broth dilution; BAA747): 16 µM
O=C(O)c1cn(C2CC2)c2cc(N3CCNCC3)c(F)cc2c1=O  MBC (Acinetobacter baumannii; microbial killing, broth dilution): 0.25 µg/mL
